From ChEMBL document CHEMBL3580561, “Mitigation of Acetylcholine Esterase Activity in the 1,7-Diazacarbazole Series of Inhibitors of Checkpoint Kinase 1” (J Med Chem, 2015)
pEC50, pIC50: −log10 of the molar value.

Tests used:
[1] = biological target: T1, Serine/threonine-protein kinase Chk1 (Homo sapiens, UniProt O14757); test: Inhibition of human recombinant Chk1 using biotinylated AKT substrate after 30 mins by Alphascreen biochemical assay
T1 sequence (O14757 whole entry): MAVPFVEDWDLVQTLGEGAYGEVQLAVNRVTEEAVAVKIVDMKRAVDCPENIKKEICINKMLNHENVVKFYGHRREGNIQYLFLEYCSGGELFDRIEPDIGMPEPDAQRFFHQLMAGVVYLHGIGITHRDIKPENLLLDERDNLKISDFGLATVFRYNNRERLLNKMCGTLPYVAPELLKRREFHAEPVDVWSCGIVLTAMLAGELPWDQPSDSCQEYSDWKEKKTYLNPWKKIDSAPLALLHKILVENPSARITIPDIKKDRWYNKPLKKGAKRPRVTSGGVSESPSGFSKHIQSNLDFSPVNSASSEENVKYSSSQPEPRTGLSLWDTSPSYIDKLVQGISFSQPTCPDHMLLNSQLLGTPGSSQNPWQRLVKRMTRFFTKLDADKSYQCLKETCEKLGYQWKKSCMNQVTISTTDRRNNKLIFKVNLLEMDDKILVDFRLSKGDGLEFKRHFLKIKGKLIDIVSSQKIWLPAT

Acetylcholinesterase = Acetylcholinesterase (Homo sapiens, UniProt P22303); test: Inhibition of human acetylcholine esterase by horseradish peroxidase-coupled fluorescence assay
Acetylcholinesterase, sequence (P22303 whole entry): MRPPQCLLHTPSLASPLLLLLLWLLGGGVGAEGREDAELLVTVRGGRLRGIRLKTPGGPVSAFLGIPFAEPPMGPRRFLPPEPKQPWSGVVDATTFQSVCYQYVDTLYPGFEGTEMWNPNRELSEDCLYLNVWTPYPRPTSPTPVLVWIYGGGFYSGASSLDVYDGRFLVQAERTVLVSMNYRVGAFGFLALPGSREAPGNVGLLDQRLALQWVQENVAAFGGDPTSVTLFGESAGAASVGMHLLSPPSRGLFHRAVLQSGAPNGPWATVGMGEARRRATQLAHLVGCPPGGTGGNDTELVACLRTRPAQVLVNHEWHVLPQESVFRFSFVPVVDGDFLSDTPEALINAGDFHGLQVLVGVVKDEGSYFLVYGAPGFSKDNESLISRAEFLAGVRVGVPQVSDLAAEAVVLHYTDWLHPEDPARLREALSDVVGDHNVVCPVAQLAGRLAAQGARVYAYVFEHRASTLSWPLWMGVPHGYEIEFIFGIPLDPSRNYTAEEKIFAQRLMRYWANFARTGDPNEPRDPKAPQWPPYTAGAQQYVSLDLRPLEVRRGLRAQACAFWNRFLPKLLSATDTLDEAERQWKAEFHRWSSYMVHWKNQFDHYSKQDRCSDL
Summary of the method: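 Human AChE at 0.006 U/ml, with 0.25 μM acetylcholine chloride, 0.06 U/ml choline oxidase, 0.05 U/ml horseradish peroxidase and 200 μM Amplex Red, in proprietary buffer with test compound. Incubated 30 min at 25 °C. Fluorescence read.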

[2] = biological target: T1, Serine/threonine-protein kinase Chk1; test: Inhibition of CHK1 in human HT29 cells assessed as phosphorylation of histone H3 after 24 hrs by checkpoint abrogation cellular assay; type: cell-based, HT-29

Structure (SMILES) | pIC50 [1] | pIC50 (Acetylcholinesterase) | pEC50 [2]
N#Cc1cc2c(cn1)[nH]c1ncc(-c3ccc(CN4CCC[C@@H](O)C4)cc3)cc12 | 8.72 | 6.15 | 6.93
N#Cc1cc2c(cn1)[nH]c1ncc(Br)cc12 | 6.85 | – | –
COc1cc2c(cn1)[nH]c1ncc(-c3ccc(CN4CCCCC4)cc3)cc12 | 7.70 | – | 6.01
N#Cc1cc2c(cn1)[nH]c1ncc(-c3ccc(N4CCOCC4)cc3)cc12 | 7.10 | – | 6.66
N#Cc1cc2c(cn1)[nH]c1ncc(-c3ccc(CN4CCC(C#N)CC4)cc3)cc12 | 7.94 | 5.57 | 6.47
N#Cc1cc2c(cn1)[nH]c1ncc(O)cc12 | 7.42 | – | < 5.30
CC(=O)Nc1cccc(-c2cnc3[nH]c4cnc(C#N)cc4c3c2)c1 | 7.87 | – | 6.37
CC1(C)CCCN(Cc2ccc(-c3cnc4[nH]c5cnc(C#N)cc5c4c3)cc2)C1 | 8.03 | 5.48 | 6.89
N#Cc1cc2c(cn1)[nH]c1ncc(-c3ccc(CO)cc3)cc12 | 7.94 | – | 6.03
c1ncc(-c2cc3c(cn2)[nH]c2ncc(-c4ccc(CN5CCCCC5)cc4)cc23)o1 | 9.34 | 6.49 | 7.62
N#Cc1cc2c(cn1)[nH]c1ncc(-c3cccc(CO)c3)cc12 | 7.57 | – | < 5.30
CC1(C)CCN(Cc2ccc(-c3cnc4[nH]c5cnc(C#N)cc5c4c3)cc2)CC1 | 8.36 | 7.96 | 6.76
Oc1cc2c(cn1)[nH]c1ncc(-c3ccc(CN4CCCCC4)cc3)cc12 | 6.06 | – | –
N#Cc1cc2c(cn1)[nH]c1ncc(-c3ccoc3)cc12 | 7.78 | – | 6.74
c1cc(-c2cc3c(cn2)[nH]c2ncc(-c4ccc(CN5CCCCC5)cc4)cc23)cnn1 | 8.54 | 5.98 | 6.18
c1ncc(-c2cc3c(cn2)[nH]c2ncc(-c4ccc(CN5CCCCC5)cc4)cc23)s1 | 8.89 | 6.30 | 7.20
N#Cc1cc2c(cn1)[nH]c1ncc(-c3nc(CN4CCCCC4)cs3)cc12 | 7.87 | 7.74 | 6.18
NC(=O)c1cc2c(cn1)[nH]c1ncc(-c3ccc(CN4CCCCC4)cc3)cc12 | 8.37 | 6.66 | 6.53
OCc1cc2c(cn1)[nH]c1ncc(-c3ccc(CN4CCCCC4)cc3)cc12 | 7.74 | – | 6.35
N#Cc1cc2c(cn1)[nH]c1ncc(-c3ccc(CN4CCCCC4)nc3)cc12 | 8.28 | 6.73 | 6.27
N#Cc1cc2c(cn1)[nH]c1ncccc12 | 6.38 | – | –
CCN1CCc2sc(-c3cnc4[nH]c5cnc(C#N)cc5c4c3)cc2C1 | 9.11 | 6.59 | 7.29
Cn1cc(-c2cc3c(cn2)[nH]c2ncc(-c4ccc(CN5CCCCC5)cc4)cc23)cn1 | 9.51 | 6.06 | 8.05
N#Cc1cc2c(cn1)[nH]c1ncc(-c3ccccc3O)cc12 | 7.38 | – | < 5.30

Structure (SMILES) | pIC50 [1] | pIC50 (Acetylcholinesterase) | pEC50 [2]
N#Cc1cc2c(cn1)[nH]c1ncc(-c3cccs3)cc12 | 7.69 | – | 6.32
N#Cc1cc2c(cn1)[nH]c1ncc(-c3ccc(CN4CCC(O)CC4)cc3)cc12 | 8.74 | 6.42 | 6.84
C[C@@H]1C[C@H](C)CN(Cc2ccc(-c3cnc4[nH]c5cnc(C#N)cc5c4c3)cc2)C1 | 8.38 | 5.39 | 6.68
c1cnc(-c2cc3c(cn2)[nH]c2ncc(-c4ccc(CN5CCCCC5)cc4)cc23)cn1 | 8.64 | 5.92 | 6.77
Cn1ccc(-c2cnc3[nH]c4cnc(C#N)cc4c3c2)n1 | 7.47 | – | 5.60
CC(C)(c1ccc(-c2cnc3[nH]c4cnc(C#N)cc4c3c2)cc1)N1CCCCC1 | 7.99 | 6.29 | 6.64
N#Cc1cc2c(cn1)[nH]c1ncc(-c3ncc[nH]3)cc12 | 7.83 | – | < 5.30
c1cc(-c2cc3c(cn2)[nH]c2ncc(-c4ccc(CN5CCCCC5)cc4)cc23)ccn1 | 8.04 | 6.11 | 5.80
CN1CCN(c2ccc(-c3cnc4[nH]c5cnc(C#N)cc5c4c3)cc2)CC1 | – | 7.74 | –
N#Cc1cc2c(cn1)[nH]c1ncc(-c3cccnc3)cc12 | 7.12 | – | < 5.30
CCNC(=O)c1cc2c(cn1)[nH]c1ncc(-c3ccc(CN4CCCCC4)cc3)cc12 | 6.99 | – | 5.65
N#Cc1cc2c(cn1)[nH]c1ncc(-c3ccc(CN4CCOCC4)cc3)cc12 | 7.86 | 4.88 | 6.67
c1ncc(-c2cc3c(cn2)[nH]c2ncc(-c4ccc(CN5CCCCC5)cc4)cc23)cn1 | 8.29 | 6.58 | 6.79
CCNc1cnc2[nH]c3cnc(C#N)cc3c2c1 | 7.25 | – | 5.75
CCN1CCc2cc(-c3cnc4[nH]c5cnc(C#N)cc5c4c3)ccc2C1 | 8.64 | 6.80 | 6.82
N#Cc1cc2c(cn1)[nH]c1ncc(-c3ccc(CN4CCC(F)CC4)cc3)cc12 | 8.30 | 6.05 | 7.02
c1nnc(-c2cc3c(cn2)[nH]c2ncc(-c4ccc(CN5CCCCC5)cc4)cc23)o1 | 9.02 | 6.35 | 6.99
N#Cc1cc2c(cn1)[nH]c1ncc(-c3ccccn3)cc12 | 6.90 | – | < 5.30
c1cncc(-c2cc3c(cn2)[nH]c2ncc(-c4ccc(CN5CCCCC5)cc4)cc23)c1 | 9.02 | 6.31 | 7.12
c1cc(-c2cnc3[nH]c4cnc(-c5cnoc5)cc4c3c2)ccc1CN1CCCCC1 | 8.96 | 6.18 | 6.84
CN1CCN(c2cccc(-c3cnc4[nH]c5cnc(C#N)cc5c4c3)c2)CC1 | 8.72 | 5.32 | 6.88
N#Cc1cc2c(cn1)[nH]c1ncc(-c3ccncc3)cc12 | 7.37 | – | < 5.30
c1cc2c(cn1)[nH]c1ncc(-c3ccc(CN4CCCCC4)cc3)cc12 | 7.73 | – | 5.72
C[C@@H]1CCC[C@H](C)N1Cc1ccc(-c2cnc3[nH]c4cnc(C#N)cc4c3c2)cc1 | 8.68 | 6.87 | 7.00
